Activity calls are given as the source filed them.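 The calls were made as follows: active = log virus titer change below -1, over tenfold drop in progeny titer versus untreated infected control; inactive = the rest.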

This test relates to HEp-2 cells, RSV plaque reduction, virus titer. Put plainly: RSV titer reduction in HEp-2 cells, cell-based, plaque reduction, set 4 (AID 588713). The note with it: at 10 µM; hits give low values. A digest of the protocol: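 assay system = RSV-infected HEp-2 cells | doses = test compound with 0.5% DMSO final | also added = RSV Long, MOI 0.1 | detection = neutral red-stained plaques on HEp-2 monolayers | timing = 2 h infection, then 48 h compound exposure at 37 °C | evaluation = progeny virus titer in serially diluted 48 h supernatants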
In the case of `CC(C)c1ccc(Cn2c(=O)n(Cc3ccc(C(=O)NCc4ccco4)cc3)c(=O)c3ccccc32)cc1`, the log virus titer change is -2.83.
Take `COCCCNC(=O)c1ccc(Cn2c(=O)c3ccccc3n(Cc3ccc([N+](=O)[O-])cc3)c2=O)cc1`: the log virus titer change was under -6.18.
With `CN(C)c1ccc(Cn2c(=O)n(Cc3ccc(C(=O)NCC4COC4)cc3)c(=O)c3ccccc32)cc1`, the log virus titer change is under -6.18.
In the case of `O=C(O)c1ccc(Cn2c(=O)n(Cc3ccc(C(=O)NCC4COC4)cc3)c(=O)c3ccccc32)cc1`, the log virus titer change was 0.68 (inactive).

Values taken from PubChem BioAssay AID588713 (Southern Research Specialized Biocontainment Screening …, 2011).
